Test results reported in ChEMBL document CHEMBL3585337, “Selective inhibition of prolyl 4-hydroxylases by bipyridinedicarboxylates” (Bioorg Med Chem, 2015).
Active and inactive are the calls of the source. The rule behind the calls is not given here.

How the values were obtained:
[1] = Binding affinity to Fe(2) assessed as Fe(compound)2+/3 complex formation at 150 uM in Tris buffer at pH 7.8 at 30 degC
How it was run: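 Assay buffer: 50 mM Tris-HCl pH 7.8, 1% w/v BSA, 100 µg/mL catalase, 2 mM sodium ascorbate, 100 µM AKG, 100 µM DTT, 50 µM FeSO4. Incubated at 30 °C with or without ligand (150 µM). Fe(ligand)3 2+ complex detected by UV–Vis spectrophotometry.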

[2] = target: T1, Prolyl 4-hydroxylase subunit alpha-1 (Homo sapiens, UniProt P13674); test: Inhibition of human recombinant CP4H1 expressed in Escherichia coli Origami B(DE3) at 10 uM pre-incubated for 2 mins followed by alpha-ketoglutarate addition using dansylGlyProProGlyOEt substrate in Tris-HCl buffer at pH 7.8 at 30 degC by HPLC method
[3] = Binding affinity to Fe(2) assessed as half maximal concentration required for binding 20 uM Fe(2) in pH 7.0 sodium phosphate buffer
How it was run: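 Ligand at 3–500 µM in 10 mM sodium phosphate pH 7.0, started by adding freshly made FeSO4 (20 µM). Equilibrated 15 min, then absorbance read at complex λmax with the no-ligand blank subtracted. Absorbance plotted against log ligand, and Fe20-EC50 taken by sigmoidal non-linear regression. Triplicate; mean ± SE.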

[4] = target: T1, Prolyl 4-hydroxylase subunit alpha-1; test: Inhibition of human recombinant CP4H1 expressed in Escherichia coli Origami B(DE3) pre-incubated for 2 mins followed by alpha-ketoglutarate addition using dansylGlyProProGlyOEt substrate in Tris-HCl buffer at pH 7.8 at 30 degC by HPLC based Cheng-Prussoff equation method
[5] = target: Egl nine homolog 1 (Homo sapiens) (UniProt Q9GZT9); test: Inhibition of N-terminal hexa-histidine tagged human PHD2 (181 to 426 amino acids) at 10 uM pre-incubated for 2 mins followed by alpha-ketoglutarate addition using HIF1alpha peptide (556 to 574 amino acids) and 50 uM FeSO4 by RP-HPLC method
How it was run: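 5 µM NHis6-PHD2(181–426) in Tris-HCl pH 7.8 with 50 µM HIF-1α(556–574) peptide, 1 mg/mL BSA, 0.3 mg/mL catalase, 2 mM ascorbate, 1 mM DTT. Started with 35 µM α-ketoglutarate, 10 min at 30 °C, quenched by 60 s boiling. Conversion by C18 HPLC at 218 nm, relative to no-inhibitor control; three independent experiments.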

[6] = target: T1, Prolyl 4-hydroxylase subunit alpha-1; test: Inhibition of human recombinant CP4H1 expressed in Escherichia coli Origami B(DE3) pre-incubated for 2 mins followed by alpha-ketoglutarate addition using dansylGlyProProGlyOEt substrate in Tris-HCl buffer at pH 7.8 at 30 degC by HPLC method
[7] = Inhibition of human collagen prolyl 4-hydroxylase

Chain of Egl nine homolog 1 (Homo sapiens) (Q9GZT9 2-426 limits assumed): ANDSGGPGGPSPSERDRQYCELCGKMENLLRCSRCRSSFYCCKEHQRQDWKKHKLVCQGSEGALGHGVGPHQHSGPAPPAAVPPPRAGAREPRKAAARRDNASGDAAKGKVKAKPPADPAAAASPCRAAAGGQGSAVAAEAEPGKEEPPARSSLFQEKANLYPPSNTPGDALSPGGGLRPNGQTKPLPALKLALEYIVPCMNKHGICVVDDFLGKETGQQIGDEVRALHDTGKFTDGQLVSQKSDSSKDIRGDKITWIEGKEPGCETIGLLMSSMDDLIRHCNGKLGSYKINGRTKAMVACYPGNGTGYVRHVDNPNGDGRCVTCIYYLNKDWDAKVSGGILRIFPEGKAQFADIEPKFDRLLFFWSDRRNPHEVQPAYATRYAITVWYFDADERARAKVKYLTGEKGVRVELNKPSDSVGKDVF
T1 sequence (P13674 whole entry): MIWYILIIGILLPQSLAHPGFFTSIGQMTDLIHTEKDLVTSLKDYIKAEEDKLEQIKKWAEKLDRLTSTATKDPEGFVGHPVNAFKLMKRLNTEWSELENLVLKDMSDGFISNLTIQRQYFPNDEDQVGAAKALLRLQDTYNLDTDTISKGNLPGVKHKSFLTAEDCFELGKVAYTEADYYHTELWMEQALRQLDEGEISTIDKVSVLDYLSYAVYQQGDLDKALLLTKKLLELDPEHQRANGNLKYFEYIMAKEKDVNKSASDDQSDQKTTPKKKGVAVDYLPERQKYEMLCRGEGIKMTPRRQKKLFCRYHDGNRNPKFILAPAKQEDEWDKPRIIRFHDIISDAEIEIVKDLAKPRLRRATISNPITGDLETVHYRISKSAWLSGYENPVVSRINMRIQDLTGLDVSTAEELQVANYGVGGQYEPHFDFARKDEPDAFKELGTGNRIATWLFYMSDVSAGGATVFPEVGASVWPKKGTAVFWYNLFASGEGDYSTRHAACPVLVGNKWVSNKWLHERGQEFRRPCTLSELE

Row | EC50 [3] | SMILES | Activity [1] | inhibition [2] | EC50 ([3]; read-out: EC50) [µM] | Ki [4] [µM] | inhibition [5] | IC50 [6] [µM] | Ki [7] [µM]
1 |  | c1ccc(-c2ccccn2)nc1 | Active | inactive | 43 |  |  |  | 
2 |  | O=C(O)c1ccc(-c2ccc(C(=O)O)cn2)nc1 | Active |  | 112 | 0.14 | inactive | 0.84 | 
3 |  | O=C(O)c1ccnc(C(=O)O)c1 |  |  |  |  | Active |  | 
4 | Not Active | O=C(O)c1cccnc1-c1ncccc1C(=O)O |  |  |  |  |  |  | 
5 |  | O=C(O)c1ccc(-c2cccc(C(=O)O)n2)nc1 |  |  | 27 |  | inactive |  | 
6 |  | O=C(O)CNC(=O)C(=O)O |  |  |  |  | Active |  | 
7 |  | O=C(O)c1ccc(C(=O)O)nc1 [PYRIDINE-2,5-DICARBOXYLIC ACID] |  | Active |  | 2.6 | inactive | 15 | 0.8
8 |  | O=C(O)c1ccnc(-c2cc(C(=O)O)ccn2)c1 | Active | Active | 38 |  | Active |  | 
9 |  | O=C(O)c1ccc(-c2cc(C(=O)O)ccn2)nc1 | Active | > 90% | 78 | 0.2 | Active | 1.2 | 
10 | Not Active | O=C(O)c1cccc(-c2cccc(C(=O)O)n2)n1 |  |  |  |  | inactive |  | 
11 |  | O=C(O)c1ccnc(-c2cccc(C(=O)O)n2)c1 |  |  | 26 |  | inactive |  | 
